How the values were obtained:
[1] = human, microsomes
SCC-4 xenografts = test: Antitumor efficacy of intratumorally administered taccalonolides; format: in vivo; details: intratumoral
[2] = system: murine xenograft models of breast cancer; details: systemic i.p. injection ref 23, 25; cited from earlier work
[3] = Hydrolysis of the C-15 acetoxy group of AF to AJ; format: physicochemical; details: serum in vitro
[4] = In vivo pharmacokinetic assessment in mice, plasma LC-MS; details: 300 µg IV, mouse plasma
In short: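 Female athymic nude mice, 6–7 weeks, got a single 300 µg tail-vein bolus in 100 µL PBS/5% ethanol. Blood was taken by cardiac puncture under CO2 anaesthesia pre-dose, at end of infusion, 0.25, 0.5, 1 and 2 h (3–5 mice/time point). EDTA plasma (1,200 rcf, 10 min), 100 µL extracted into 1 mL cold ethyl acetate. Quantified against 1/X2-weighted linear calibration. Non-compartmental AUC by linear trapezoid, extrapolated to infinity.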

Row | SMILES | NADPH-free intrinsic clearance ([1]; pH 7.4) [µL/min/mg] | weight loss or other toxicities (SCC-4 xenografts; two 40 µg injections on days 0 and 3) | antitumor efficacy on systemic administration [2] | hydrolysis of the C-15 acetoxy group [3] | effect on tumor growth (SCC-4 xenografts; 20 µg total dose) | effect on tumor growth (SCC-4 xenografts; 80 µg total dose, over the course of the trial) | drug in the plasma 120 min after injection [4] | rate of clearance (microsomal intrinsic clearance) [1] | NADPH-dependent intrinsic clearance ([1]; pH 7.4) [µL/min/mg]
1 | CC(=O)O[C@@H]1[C@H]2[C@H]3[C@H]([C@H](OC(C)=O)[C@H](OC(C)=O)[C@]2(C)[C@H]2[C@H](C)[C@H]4O[C@]45OC(=O)[C@@](C)(O)[C@]5(C)[C@H]12)[C@]1(C)[C@H](C[C@@H]2O[C@@H]2[C@@H]1OC(C)=O)C(=O)[C@@H]3O [taccalonolide AF] | 0 | no associated weight loss or other toxicities | demonstrated antitumor efficacy | observed | – | – | – | – | –
2 | CC(=O)O[C@H]1[C@H]2[C@H]([C@@H]3[C@@H](O)[C@@H]4[C@H]([C@H](C)[C@H]5O[C@]56OC(=O)[C@@](C)(O)[C@]46C)[C@@]3(C)[C@H]1OC(C)=O)[C@@H](O)C(=O)[C@H]1C[C@@H]3O[C@@H]3[C@H](OC(C)=O)[C@]21C [taccalonolide AJ] | – | – | no evidence of antitumor efficacy | – | no inhibition of tumor growth | robust and prolonged inhibition of tumor growth | no drug detectable | – | –
3 | CC(=O)CC(c1ccccc1)c1c(O)c2ccccc2oc1=O (centres unmarked) [warfarin] | 0 | – | – | – | – | – | – | no clearance | 0
